From ChEMBL document CHEMBL3297735, “Optimization of troglitazone derivatives as potent anti-proliferative agents: towards more active and less toxic compounds” (Eur J Med Chem, 2014) come the findings set out here.

The nature of data set [1]: Cytotoxicity against human MDA435 cells assessed as cell viability at 10 uM after 72 hrs by MTS assay in presence of 10% fetal calf serum relative to control. The format is functional. The conditions noted are these: MDA-MB-435, 72 h, read-out: Activity. (In general: Tetrazolium dyes change colour on reduction, which living cells bring about.)
In another data set the test system is MDA-MB-231. As to the kind of experiment: Cytotoxicity against human MDA-MB-231 cells assessed as cell viability at 10 uM after 72 hrs by MTS assay in presence of 10% fetal calf serum relative to control. The format is functional. The settings on record: MDA-MB-231, 72 h, read-out: Activity. An outline of the steps: (§1)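 Cells were grown in RPMI with L-glutamine, 10% FCS, penicillin/streptomycin and fungizone at 37 °C under 5% CO2. Wells were seeded with 1900 cells for MCF-7 or 1300 cells for MDA-MB-231. After 24 h, compound was added from a 10 mM DMSO stock (final DMSO 1%) for 72 h, with DMSO-only controls. Viable cells were read by MTS at 490 nm and expressed as % of untreated. Mean ± SEM, N = 3.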

For a further data set, the system named is LNCaP. As to the kind of experiment: Cytotoxicity against human LNCAP cells assessed as cell viability at 10 uM after 72 hrs by MTS assay in presence of 10% fetal calf serum relative to control. It is filed as functional. The conditions noted are these: read-out: Activity.
Another data set deals with MCF7. As to the kind of experiment: Cytotoxicity against human MCF7 cells assessed as cell viability at 10 uM after 72 hrs by MTS assay in presence of 10% fetal calf serum relative to control. The settings on record: MCF7, 72 h, read-out: Activity. It is filed as functional. Summed up:
as §1

The subject of the next data set is PC-3. The data set is described as follows: Cytotoxicity against human PC3 cells assessed as cell viability at 10 uM after 72 hrs by MTS assay in presence of 10% fetal calf serum relative to control. The settings on record: PC-3, 72 h, read-out: Activity. It is filed as functional.
For another data set, the system named is HCT-116. The data set is described as follows: Cytotoxicity against human HCT116 cells assessed as cell viability at 10 uM after 72 hrs by MTS assay in presence of 10% fetal calf serum relative to control. The format is functional. The settings on record: HCT-116, 72 h, read-out: Activity.
A further data set deals with HepG2. The data set is described as follows: Cytotoxicity against human HepG2 cells assessed as cell viability at 10 uM after 72 hrs by MTS assay in presence of 10% fetal calf serum relative to control. It is filed as functional. The settings on record: HepG2, 72 h, read-out: Activity.
A short description of data set [2]: Cytotoxicity against human MiaPaCa cells assessed as cell viability at 10 uM after 72 hrs by MTS assay in presence of 10% fetal calf serum relative to control. The format is functional. The settings on record: MIA PaCa-2, 72 h, read-out: Activity.
Data set [3] is described as follows: Cytotoxicity against human hepatocytes assessed as cell viability at 100 uM after 90 mins by MTT assay relative to control. The format is cell-based, Hepatocyte. The settings on record: read-out: Activity. An outline of the steps: (§2)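 Cryopreserved human hepatocytes were plated at 0.1 × 10⁶ cells/well and exposed to compound for 90 min. MTT was then added for 30 min at 37 °C, plates were centrifuged, and formazan was dissolved in DMSO. Absorbance was read at 595 nm. Surviving cells are expressed as % of non-treated cells ± SEM.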

A short description of data set [4]: Cytotoxicity against human hepatocytes assessed as cell viability at 200 uM after 90 mins by MTT assay relative to control. The conditions noted are these: read-out: Activity. The format is cell-based, Hepatocyte. An outline of the steps:
as §2

Regarding `O=C1S/C(=C\c2ccccc2)C(=O)N1Cc1ccccc1`, the viability at 10 µM in data set [1] amounted to 89.9%; with MDA-MB-231, 81.6%; in the data set on LNCaP, 90.8%; with MCF7 it was 95.6%; in the data set on PC-3, 82.4%; in the data set on HCT-116, 85.4%. The results for the viability at 10 µM (in the data set on HepG2; in data set [2]) were 85% and 88.8%, respectively.

`Cc1c(C)c2c(c(C)c1OC(=O)CCCCCCCNC(=O)OC(C)(C)C)CCC(C)(COc1ccc(/C=C3\SC(=O)NC3=O)cc1)O2` (stereo not drawn): the viability at 10 µM was found to be 51.5% in data set [1]; 42.2% in the data set on MDA-MB-231; 21.1% in the data set on LNCaP; 62.5% in the data set on MCF7; 62% with PC-3; 37% in the data set on HCT-116. For the same compound, the viability at 10 µM in the data set with HepG2 was 18.4%; in [2] it was 53.8%. In [3], the viability at 1.5 h, 100 µM came to 79.3%. For the same compound, in [4], the viability at 1.5 h, 200 µM is 74.7%.

For `CC1(CN2C(=O)S/C(=C\c3cc(Br)c(O)c(Br)c3)C2=O)CCCCC1`, the viability at 10 µM was 30.6% in data set [1]; 46.9% in the data set on MDA-MB-231; 18.8% with LNCaP; 23.8% with MCF7; 52.9% in the data set on PC-3; 13% in the data set on HCT-116. In addition, the results for the viability at 10 µM (with HepG2; in [2]) were 25.8% and 34.7%, respectively. Also, the viability at 1.5 h, 100 µM in data set [3] came out at 42.1%. For the same compound, the viability at 1.5 h, 200 µM in data set [4] amounted to 30.3%.

On to `O=C1S/C(=C\c2ccc(O)cc2)C(=O)N1Cc1ccccc1`, for which the viability at 10 µM in data set [1] was determined as 30.9%; in the data set with MDA-MB-231, 24.5%; with LNCaP, 77.6%; in the data set with MCF7, 43.9%; in the data set on PC-3, 65.8%; in the data set on HCT-116 it was 29.8%. Further, the viability at 10 µM came to 54.5% in the data set with HepG2 and 25.6% in data set [2]. Further, the viability at 1.5 h, 100 µM in data set [3] was determined as 40.8%. The viability at 1.5 h, 200 µM in data set [4] turned out to be 18%.

On to `O=C1S/C(=C\c2ccc(Cl)cc2)C(=O)N1Cc1ccccc1`, for which the viability at 10 µM in data set [1] was determined as 88.8%; in the data set with MDA-MB-231, 73%; in the data set on LNCaP, 85.5%; in the data set with MCF7 it was 100%; in the data set with PC-3 it was 95.5%; in the data set on HCT-116 it was 84%. Besides, the viability at 10 µM in the data set with HepG2 worked out at 79.3%; in data set [2] it was 88.3%.

Turning to `O=C1S/C(=C\c2ccc([N+](=O)[O-])cc2)C(=O)N1Cc1ccccc1`, the viability at 10 µM in data set [1] was determined as 86%; in the data set on MDA-MB-231 it was 64.6%; in the data set on LNCaP, 77.9%; in the data set on MCF7 it was 80.2%; in the data set on PC-3 it was 72.3%; with HCT-116, 93.9%. In addition, the viability at 10 µM is 79.4% in the data set with HepG2 and 84.9% in data set [2].

`COc1ccc(/C=C2\SC(=O)N(Cc3ccccc3)C2=O)cc1`: the viability at 10 µM in data set [1] came to 92.7%; with MDA-MB-231, 89.5%; in the data set with LNCaP it was 100%; in the data set with MCF7, 100%; in the data set on PC-3, 91.4%; with HCT-116 it was 82.1%. The viability at 10 µM was 87.9% with HepG2 and 99.3% in data set [2].

Turning to `COc1cc(/C=C2\SC(=O)N(Cc3ccccc3)C2=O)cc(OC)c1OC`, the viability at 10 µM turned out to be 78.8% in [1]; 51.5% in the data set with MDA-MB-231; 76.2% in the data set with LNCaP; 74.7% in the data set on MCF7; 67.9% with PC-3; 55.9% in the data set with HCT-116. Besides, the viability at 10 µM with HepG2 was determined as 63.8%; in data set [2], 69.8%.

Consider `O=C1S/C(=C\c2ccc(O)cc2)C(=O)N1C/C=C/c1ccccc1`, for which the viability at 10 µM in [1] stood at 18.3%; in the data set on MDA-MB-231, 8.7%; in the data set with LNCaP it was 63.4%; in the data set on MCF7 it was 35%; in the data set on PC-3 it was 57.1%; with HCT-116 it was 17.4%. The figures for the viability at 10 µM (in the data set on HepG2; in [2]) were 41.3% and 16.2%, respectively. For the same compound, the viability at 1.5 h, 100 µM in [3] turned out to be 88.8%. Further, the viability at 1.5 h, 200 µM in [4] worked out at 62.7%.

As for `CC(C)(C)OC(=O)c1ccccc1-c1ccc(CN2C(=O)S/C(=C\c3ccc(O)cc3)C2=O)cc1`, the viability at 10 µM was found to be 66.8% in data set [1]; 51.9% in the data set on MDA-MB-231; 32.4% in the data set with LNCaP; 80.3% in the data set on MCF7; 49.9% with PC-3; 61.6% in the data set on HCT-116. Besides, the viability at 10 µM in the data set on HepG2 turned out to be 22.8%; in data set [2], 59.9%.

As for `O=C(O)c1ccccc1-c1ccc(CN2C(=O)S/C(=C\c3ccc(O)cc3)C2=O)cc1`, the viability at 10 µM in [1] is 100%; in the data set on MDA-MB-231 it was 94.9%; in the data set on LNCaP, 90.1%; in the data set with MCF7 it was 99.6%; with PC-3, 95.6%; with HCT-116, 97.6%. Besides, the results for the viability at 10 µM (in the data set on HepG2; in [2]) were 89.8% and 99.3%, respectively.

Turning to `Cc1c(C)c2c(c(C)c1O)CCC(C)(/C=C1\SC(=O)N(Cc3ccccc3)C1=O)O2` (racemic), the viability at 10 µM is 75.7% in data set [1]; 88% in the data set with MDA-MB-231; 84.6% with LNCaP; 94.2% in the data set with MCF7; 83.4% in the data set on PC-3; 81% with HCT-116. Moreover, the viability at 10 µM in the data set on HepG2 worked out at 71.5%; in [2], 80.7%.

Take `Cc1c(C)c2c(c(C)c1O)CCC(C)(COc1ccc(/C=C3\SC(=O)N(Cc4ccccc4)C3=O)cc1)O2` (racemic): the viability at 10 µM was found to be 88.7% in [1]; 76.4% with MDA-MB-231; 85.7% in the data set with LNCaP; 85.3% with MCF7; 100% with PC-3; 43% in the data set on HCT-116. Besides, the viability at 10 µM in the data set on HepG2 amounted to 63.2%; in [2], 100%.

Take `Cc1c(C)c2c(c(C)c1O)CCC(C)(COc1ccc(/C=C3\SC(=O)N(C)C3=O)cc1)O2` (racemic): the viability at 10 µM is 94.7% in [1]; 64.3% in the data set with MDA-MB-231; 66.8% in the data set with LNCaP; 100% with MCF7; 85.5% in the data set with PC-3; 68.4% with HCT-116. Besides, the viability at 10 µM was 60.3% in the data set on HepG2 and 80.2% in [2]. For the same compound, the viability at 1.5 h, 100 µM in data set [3] is 147%. In addition, the viability at 1.5 h, 200 µM in data set [4] was 127%.

Consider `Cc1c(C)c2c(c(C)c1OC(=O)CCCCCCCN)CCC(C)(COc1ccc(/C=C3\SC(=O)N(C)C3=O)cc1)O2` (racemic), for which the viability at 10 µM in data set [1] came out at 0%; with MDA-MB-231 it was 0%; with LNCaP it was 9.3%; with MCF7, 0%; in the data set on PC-3, 2.4%; with HCT-116 it was 0.6%. Further, the viability at 10 µM in the data set with HepG2 is 7.9%; in [2] it was 0%. Further, the viability at 1.5 h, 100 µM in [3] is 84.5%. Also, the viability at 1.5 h, 200 µM in [4] stood at 54.4%.

Turning to `CCOC(=O)C1(C)CCc2c(C)c(/C=C3\SC(=O)N(Cc4ccccc4)C3=O)c(C)c(C)c2O1` (racemic), the viability at 10 µM amounted to 81.4% in [1]; 68.8% in the data set with MDA-MB-231; 87.5% with LNCaP; 97.2% in the data set with MCF7; 98.3% in the data set with PC-3; 88% with HCT-116. The viability at 10 µM in the data set with HepG2 came out at 69.2%; in data set [2] it was 86%.

For the compound `Cc1c(C)c2c(c(C)c1OC(=O)OC(C)(C)C)CCC(C)(/C=C1\SC(=O)N(Cc3ccccc3)C1=O)O2` (racemic), the viability at 10 µM in data set [1] was determined as 67.6%; in the data set on MDA-MB-231 it was 75.4%; in the data set with LNCaP, 96.2%; in the data set on MCF7, 76.5%; with PC-3, 82.4%; in the data set with HCT-116, 90.5%. Moreover, the viability at 10 µM turned out to be 76.3% in the data set on HepG2 and 75.3% in [2].
